Measured values from ChEMBL document CHEMBL1671655, “Anidulafungin is fungicidal and exerts a variety of postantifungal effects against Candida albicans, C. glabrata, C. parapsilosis, and C. krusei isolates” (2009).
≈ marks a conversion by molar mass, not a printed value. Calls of active or inactive are those of the source. The calls are words filed in the database; no cut-off is given here. Starred links: 1 amine or outer side, 2 acyl side, 3 side chain; linkers in the order of their positions; H or OH if unused. Positions of bridges follow the written chain, without caps; N, C: chain ends. Non-standard residues stand in square brackets, D forms with d. Residues, ends and D or L forms follow the SMILES beside them. *: point of attachment. pTerphenylCO(4''-OnC5H11) = CCCCCOc1ccc(-c2ccc(-c3ccc(C(=O)*)cc3)cc2)cc1; Orn(4R-OH,5R-OH) = O=C([C@H](C[C@@H](O)[C@@H](O)N[*:3])N[*:1])[*:2]; hTyr(3S-OH,4S-OH) = N[C@H](C(=O)O)[C@H](O)[C@@H](O)c1ccc(O)cc1; Pro(3S-OH,4S-Me) = C[C@H]1CN[C@H](C(=O)O)[C@H]1O; Hyp = O=C(O)[C@@H]1C[C@@H](O)CN1

Experiments:
[1] = test system: Candida albicans; test: Fungicidal activity against Candida albicans isolate 1 assessed as log reduction in bacterial count at MIC after 48 hrs by time-kill analysis; format: functional; details: isolate 1, 48 h
Outline: (§1)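 Isolates subcultured twice on SDA, suspended to 0.5 McFarland, giving ~1 x 10^5 to 5 x 10^5 CFU/ml in MOPS-buffered RPMI 1640 (pH 7.0) with or without drug at multiples of MIC (MIC by CLSI M27-A3). Tubes shaken at 35°C with continuous drug. Sampled at 0–48 h, diluted 10-fold and plated on SDA; CFU counted after 48 h at 35°C. Run twice per isolate; means.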

[2] = test system: Pichia kudriavzevii; test: Fungicidal activity against Candida krusei isolate ATCC 6258 assessed as log reduction in bacterial count at 4 times MIC after 48 hrs by time-kill analysis; format: functional; details: isolate ATCC 6258, 48 h; outline: as §1
[3] = test system: Pichia kudriavzevii; test: Fungicidal activity against Candida krusei isolate 1 assessed as log reduction in bacterial count at 4 times MIC after 48 hrs by time-kill analysis; format: functional; details: isolate 1, 48 h; outline: as §1
[4] = test system: Pichia kudriavzevii; test: Fungicidal activity against Candida krusei isolate 1 assessed as log reduction in bacterial count at MIC after 48 hrs by time-kill analysis; format: functional; details: isolate 1, 48 h; outline: as §1
[5] = test system: Candida albicans; test: Fungicidal activity against Candida albicans isolate S assessed as log reduction in bacterial count at MIC after drug exposure for 1 hr followed by washout measured after 48 hrs in the absence of drug by PAFE study; format: functional
Outline: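 Starting inoculum ~1 x 10^5 to 5 x 10^5 CFU/ml in MOPS-buffered RPMI 1640 (pH 7.0) with drug at multiples of the CLSI M27-A3 MIC. After 1 h at 35°C, cells washed and centrifuged three times at 1,400 x g for 10 min, then resuspended in warm drug-free RPMI. Shaken at 35°C and plated on SDA at 0–48 h; CFU counted after 48 h. Run twice per isolate; means.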

[6] = test system: Candida parapsilosis; test: Fungicidal activity against Candida parapsilosis isolate A assessed as log reduction in bacterial count at 4 times MIC after drug exposure for 1 hr followed by washout measured after 48 hrs in the absence of drug by PAFE study; format: functional; details: Lodderomyces parapsilosis
Outline: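 Inoculum about 1 x 10^5 to 5 x 10^5 CFU/ml in RPMI 1640 (MOPS, pH 7.0) with drug, shaken at 35°C for 1 h. Cells were then washed and centrifuged at 1,400 x g for 10 min (3 cycles) and resuspended in warm drug-free RPMI. Samples plated on SDA at 0, 2, 4, 8, 12, 24 and 48 h; CFU counted after 48 h at 35°C. Run twice per isolate; means.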

[7] = test system: Candida albicans; test: Antifungal activity against Candida albicans ATCC 90028 assessed as time period for bacterial growth inhibition at 4 times MIC after 1 hr drug exposure; format: functional
Outline: (§2)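 Inoculum of about 1 x 10^5 to 5 x 10^5 CFU/ml in MOPS-buffered RPMI (pH 7.0), shaken at 35°C and exposed to drug for 1 h. Cells then washed and centrifuged three times and resuspended in drug-free warm RPMI. Samples plated on SDA at 0, 2, 4, 8, 12, 24 and 48 h, with CFU counted after 48 h at 35°C. Run twice per isolate; values are means.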

[8] = test system: Nakaseomyces glabratus; test: Antifungal activity against Candida glabrata by NCCLS M27A broth microdilution method; format: functional
[9] = test system: Candida parapsilosis; test: Antifungal activity against Candida parapsilosis isolate A by CLSI M27-A3 broth microdilution method; format: functional; details: Lodderomyces parapsilosis
Outline: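 CLSI M27-A3 broth microdilution in RPMI 1640 buffered to pH 7.0 with MOPS. Starting inoculum 0.5 x 10^3 to 2.5 x 10^3 cells/ml, incubated at 35°C. MIC read as the lowest concentration giving >50% growth reduction versus control. Each isolate tested on at least three occasions.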

[10] = test system: Candida parapsilosis; test: Antifungal activity against Candida parapsilosis assessed as time period for bacterial regrowth inhibition after 1 hr drug exposure; format: functional
[11] = test system: Candida albicans; test: Antifungal activity against Candida albicans ATCC 90028 assessed as time period for bacterial growth inhibition at 16 times MIC after 1 hr drug exposure; format: functional; outline: as §2
[12] = test system: Pichia kudriavzevii; test: Antifungal activity against Candida krusei isolate ATCC 6258 assessed as time period for bacterial growth inhibition at 16 times MIC after 1 hr drug exposure; format: functional; outline: as §2
[13] = test system: Candida albicans; test: Increase in susceptibility to SDS in Candida albicans isolate 1 assessed as cell wall damage at 4 times MIC after 1 hr relative to control; format: functional, organism-based
Outline: (§3)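 Cells recovered 8 h after a 1-h drug exposure were grown in YPD with 1% glucose to exponential phase and adjusted to OD599 0.1. Undiluted culture and 10-fold serial dilutions were spotted onto YPD plates containing SDS (0.01 to 0.04%), then incubated 72 h at 30°C. Growth compared with unexposed control cells; triplicate.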

[14] = test system: Candida albicans; test: Increase in susceptibility to SDS in Candida albicans ATCC 90028 assessed as cell wall damage at 4 times MIC after 1 hr relative to control; format: functional, organism-based; outline: as §3
[15] = test system: Pichia kudriavzevii; test: Increase in susceptibility to SDS in Candida krusei isolate ATCC 6258 assessed as cell wall damage at 4 times MIC after 1 hr relative to control; format: functional, organism-based; outline: as §3
[16] = test system: Candida albicans; test: Increase in susceptibility to calcofluor white in Candida albicans ATCC 90028 assessed as cell wall damage at MIC after 1 hr relative to control; format: functional, organism-based
Outline: (§4)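 Cells recovered 8 h after a 1-h drug exposure were grown to exponential phase in YPD with 1% glucose and adjusted to OD599 0.1. Undiluted and 10-fold serially diluted cultures were spotted onto YPD plates containing calcofluor white, then incubated at 30°C for 72 h. Growth compared with no-drug control cells; triplicate.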

[17] = test system: Candida albicans; test: Increase in susceptibility to calcofluor white in Candida albicans isolate 1 assessed as cell wall damage at 4 times MIC after 1 hr relative to control; format: functional, organism-based; outline: as §4
[18] = test system: Candida parapsilosis; test: Increase in susceptibility to calcofluor white in Candida parapsilosis isolate A assessed as cell wall damage at 16 times MIC after 1 hr relative to control; format: functional, organism-based
Outline: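 Candida given a 1-h anidulafungin pulse in MOPS-buffered RPMI 1640 (pH 7.0) at 35°C, washed three times by centrifugation, and regrown drug-free. Cells collected 8 h later, grown in YPD with 1% glucose to exponential phase, and set to OD599 0.1. Undiluted culture and 10-fold dilutions (4 µl) spotted on YPD plates with calcofluor white, then 30°C for 72 h. Triplicate; compared with no-drug cells.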

[19] = test system: Candida parapsilosis; test: Antifungal activity against Candida parapsilosis isolate A assessed as cell wall damage at MIC by Transmission electron microscopy; format: functional, organism-based
Outline: (§5)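 Cells recovered 8 h after a 1-h drug exposure were grown on SDA for 24 h at 35°C. Colonies fixed at 4°C in 0.1 M cacodylate (pH 7.2) with 2% glutaraldehyde and 2% paraformaldehyde, ethanol-dehydrated and embedded in Lowicryl K4M. Thin sections examined by transmission EM.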

[20] = test system: Pichia kudriavzevii; test: Antifungal activity against Candida krusei isolate 1 assessed as cell wall damage at MIC by Transmission electron microscopy; format: functional, organism-based; outline: as §5
[21] = test system: Candida albicans; test: Antifungal activity against Candida albicans isolate 1 assessed as cell wall damage at 4 times MIC by Transmission electron microscopy; format: functional, organism-based; outline: as §5
[22] = test system: Pichia kudriavzevii; test: Antifungal activity against Candida krusei isolate 1 assessed as cell wall damage at 4 times MIC by Transmission electron microscopy; format: functional, organism-based; outline: as §5
[23] = test system: Nakaseomyces glabratus; test: Antifungal activity against Candida glabrata isolate 1 coincubated with mouse J774 macrophages assessed as macrophage induced bacterial cell killing at 4 times MIC (reference value: 12 +/- 10 %); format: functional

In the case of CCCCCOc1ccc(-c2ccc(-c3ccc(C(=O)N[C@H]4C[C@@H](O)[C@@H](O)NC(=O)[C@@H]5[C@@H](O)[C@@H](C)CN5C(=O)[C@H]([C@@H](C)O)NC(=O)[C@H]([C@H](O)[C@@H](O)c5ccc(O)cc5)NC(=O)[C@@H]5C[C@@H](O)CN5C(=O)[C@H]([C@@H](C)O)NC4=O)cc3)cc2)cc1 [ANIDULAFUNGIN] ({pTerphenylCO(4''-OnC5H11)}-[Orn(4R-OH,5R-OH)]T[Hyp][hTyr(3S-OH,4S-OH)]T[Pro(3S-OH,4S-Me)]; lactam 1-C), the log reduction [1] is reported as 1.15 log CFU/ml, the log reduction [2] is reported as 2.94 log CFU/ml and the log reduction [3] is reported as 2.29 log CFU/ml. For the same compound, the log reduction [4] was 1.74 log CFU/ml, the log reduction [5] was 1.59 log CFU/ml and the log reduction [6] was 2.54. It also gave a Time [7] of 8 h, an MIC90 [8] of 0.06 µg/mL (≈ 0.0526 µM) and an MIC [9] of 2 µg/mL (≈ 1.75 µM). For the same compound, the Time [10] was “>=12 hr”, the Time [11] was 8 h and the Time [12] was 8 h. For the same compound, the Activity [13] was “Active”, the Activity [14] was “Active” and the Activity [15] was “Active”. The Activity [16] was “Active”, the Activity [17] was “Active” and the Activity [18] was “Active”. For the same compound, the Activity [19] was “Active”, the Activity [20] was “Active” and the Activity [21] was “Active”. The Activity [22] was “Active” and the “inhibition (INH)” value [23] was 33%.
